We go through three compounds from ChEMBL document CHEMBL1132324, “Structure-activity relationships in 1,4-benzodioxan-related compounds. 6. Role of the dioxane unit on selectivity for alpha(1)-adrenoreceptor subtypes” (J Med Chem, 1999).

The term pKi denotes −log10 of the Ki, conventionally taken in molar units. As usually defined, the pKb is −log10 of the Kb, conventionally taken in molar units.

Experiment [1] addresses T1, 5-hydroxytryptamine receptor 1A (Homo sapiens) (UniProt P08908).
T1 sequence (whole entry): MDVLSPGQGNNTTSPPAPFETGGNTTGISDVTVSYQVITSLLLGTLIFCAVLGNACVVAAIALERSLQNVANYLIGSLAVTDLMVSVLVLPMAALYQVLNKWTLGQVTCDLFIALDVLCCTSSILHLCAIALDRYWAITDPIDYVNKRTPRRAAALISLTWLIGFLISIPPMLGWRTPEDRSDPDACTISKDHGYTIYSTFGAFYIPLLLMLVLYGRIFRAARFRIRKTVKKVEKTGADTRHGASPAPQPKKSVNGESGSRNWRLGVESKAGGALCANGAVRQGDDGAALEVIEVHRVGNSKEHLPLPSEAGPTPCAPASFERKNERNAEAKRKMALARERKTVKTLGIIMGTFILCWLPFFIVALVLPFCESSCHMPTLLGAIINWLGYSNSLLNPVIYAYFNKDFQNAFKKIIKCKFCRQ
In words: The binding affinity was evaluated on cloned human 5-hydroxytryptamine 1A receptor expressed in HeLa cells by using DPAT as radioligand. The format is cell-based. A digest of the protocol:
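Membranes from HeLa cells stably expressing human 5-HT1A, in 50 mM Tris-HCl pH 7.4, 2.5 mM MgCl2, 10 μM pargyline. Nonspecific binding with 10 μM 5-HT. Filtration. Ki by Cheng-Prusoff. 2–3 experiments in triplicate.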

The target in experiment [2] is T2, Alpha-1B adrenergic receptor (Homo sapiens) (UniProt P35368).
T2 sequence (whole entry): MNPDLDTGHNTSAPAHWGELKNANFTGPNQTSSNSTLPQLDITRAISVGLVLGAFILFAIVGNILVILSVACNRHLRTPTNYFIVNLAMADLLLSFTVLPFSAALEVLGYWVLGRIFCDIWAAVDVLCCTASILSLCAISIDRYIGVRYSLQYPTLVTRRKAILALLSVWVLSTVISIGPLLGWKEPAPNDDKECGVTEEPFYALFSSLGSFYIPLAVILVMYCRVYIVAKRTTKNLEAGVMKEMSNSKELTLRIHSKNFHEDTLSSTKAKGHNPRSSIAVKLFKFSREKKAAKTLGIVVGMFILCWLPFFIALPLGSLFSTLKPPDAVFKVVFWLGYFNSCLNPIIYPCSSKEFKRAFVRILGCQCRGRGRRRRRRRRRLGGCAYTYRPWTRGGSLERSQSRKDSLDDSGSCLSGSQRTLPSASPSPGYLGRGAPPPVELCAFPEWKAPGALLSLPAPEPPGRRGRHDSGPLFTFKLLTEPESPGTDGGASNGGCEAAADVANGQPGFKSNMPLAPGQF
In words: The binding affinity was evaluated on cloned human Alpha-1B adrenergic receptor expressed in chinese hamster ovary(CHO) cells by using [3H]prazosin as radioligand. The format is cell-based. A digest of the protocol: (§1)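 Membranes (30 μg protein) from CHO cells stably expressing each human α1 subtype, in 50 mM Tris-HCl pH 7.4. Incubated with 0.1–0.4 nM [3H]prazosin for 30 min at 25 °C, competitor 1 pM–10 μM. Nonspecific binding with 10 μM phentolamine. Ki by Cheng-Prusoff. 2–3 experiments in triplicate.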

The target in experiment [3] is T3, Alpha-1A adrenergic receptor (Homo sapiens) (UniProt P35348).
T3 sequence (whole entry): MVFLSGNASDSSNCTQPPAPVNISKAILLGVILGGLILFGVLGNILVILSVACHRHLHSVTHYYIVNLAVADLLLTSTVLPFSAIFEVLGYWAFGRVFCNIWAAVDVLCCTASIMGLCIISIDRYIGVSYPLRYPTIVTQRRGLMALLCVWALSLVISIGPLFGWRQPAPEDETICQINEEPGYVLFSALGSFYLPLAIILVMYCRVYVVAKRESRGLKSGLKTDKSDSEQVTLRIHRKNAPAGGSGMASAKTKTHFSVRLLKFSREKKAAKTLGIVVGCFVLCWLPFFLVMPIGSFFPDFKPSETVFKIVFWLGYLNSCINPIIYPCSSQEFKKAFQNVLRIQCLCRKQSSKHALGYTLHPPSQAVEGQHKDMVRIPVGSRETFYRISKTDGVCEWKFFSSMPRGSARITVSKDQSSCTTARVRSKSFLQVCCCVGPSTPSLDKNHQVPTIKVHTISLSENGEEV
The experiment can be described thus: The binding affinity was evaluated on cloned human Alpha-1A adrenergic receptor expressed in chinese hamster ovary(CHO) cells by using [3H]prazosin as radioligand. The format is cell-based. The method, boiled down: as §1

Experiment [4] addresses T4, Alpha-1D adrenergic receptor (Rattus norvegicus) (UniProt P23944).
T4 sequence (whole entry): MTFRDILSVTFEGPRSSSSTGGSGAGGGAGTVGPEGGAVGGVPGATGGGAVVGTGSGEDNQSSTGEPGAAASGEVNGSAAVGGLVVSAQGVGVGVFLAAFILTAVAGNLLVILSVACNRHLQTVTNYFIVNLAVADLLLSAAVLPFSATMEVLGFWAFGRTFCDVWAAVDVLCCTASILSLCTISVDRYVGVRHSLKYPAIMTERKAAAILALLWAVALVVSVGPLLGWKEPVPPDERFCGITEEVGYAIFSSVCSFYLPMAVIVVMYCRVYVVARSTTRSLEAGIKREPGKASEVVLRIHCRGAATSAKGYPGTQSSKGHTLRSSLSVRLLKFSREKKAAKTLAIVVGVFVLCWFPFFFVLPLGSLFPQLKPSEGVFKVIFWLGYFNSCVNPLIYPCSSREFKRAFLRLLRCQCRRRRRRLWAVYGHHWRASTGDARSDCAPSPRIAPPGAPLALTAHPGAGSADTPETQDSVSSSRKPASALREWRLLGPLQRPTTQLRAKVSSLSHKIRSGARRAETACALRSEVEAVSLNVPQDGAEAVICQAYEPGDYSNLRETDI
The experiment can be described thus: Antagonist affinity was expressed as apparent pKb at Alpha-1D adrenergic receptor on isolated rat thoracic aorta (Alpha-1D). The format is functional, tissue-based. The method, boiled down: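 Helicoidal strips of rat thoracic aorta at 1 g tension, with 0.1 μM cocaine and 1 μM propranolol. After ≥1 h equilibration, cumulative (–)-noradrenaline curves at 30-min intervals; the third served as control. Antagonist equilibrated 30 min before the fourth curve. Apparent pKb from log(DR−1) − log[B], 2–3 antagonist concentrations, each tested four times.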

Experiment [5] deals with D(2) dopamine receptor (Rattus norvegicus) (UniProt P61169). In words: The binding affinity was evaluated on Dopamine receptor D2 expressed in rat striatum by using [3H]spiperone as radioligand. It counts as tissue-based. The method, boiled down: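 Rat striatum membranes in Tris-HCl with 10 μM pargyline, 0.1% ascorbic acid, 120 mM NaCl, 5 mM KCl, 2 mM CaCl2, 1 mM MgCl2. Incubated 15 min at 37 °C with 0.2–0.6 nM [3H]spiperone. Nonspecific binding with 1 μM (+)-butaclamol. Ki by Cheng-Prusoff. 2–3 experiments in triplicate.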

Experiment [6] has as its system Alpha-1B adrenergic receptor (Cavia porcellus). In words: Antagonist affinity was expressed as apparent pKb at Alpha-1B adrenergic receptor on isolated Guinea pig spleen (Alpha-1B).

D(2) dopamine receptor (Rattus norvegicus), sequence (P61169 whole entry): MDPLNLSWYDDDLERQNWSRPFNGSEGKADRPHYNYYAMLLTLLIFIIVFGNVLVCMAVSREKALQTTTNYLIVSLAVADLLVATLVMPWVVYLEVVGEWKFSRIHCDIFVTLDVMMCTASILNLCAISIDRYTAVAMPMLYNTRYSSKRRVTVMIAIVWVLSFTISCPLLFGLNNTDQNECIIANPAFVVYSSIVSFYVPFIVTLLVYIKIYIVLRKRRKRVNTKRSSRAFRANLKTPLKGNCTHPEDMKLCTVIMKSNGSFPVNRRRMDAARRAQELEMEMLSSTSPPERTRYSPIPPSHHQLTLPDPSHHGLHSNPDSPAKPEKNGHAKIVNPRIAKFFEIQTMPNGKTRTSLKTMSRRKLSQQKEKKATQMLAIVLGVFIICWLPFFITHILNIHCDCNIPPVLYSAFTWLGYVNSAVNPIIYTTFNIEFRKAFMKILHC

For the compound `COc1cccc(OC)c1OCCNCC1Oc2ccccc2CC1c1ccccc1` (stereo in doubt; 7), the pKi was 6.84 in experiment [1], 6.58 in experiment [2], 8.49 in experiment [3] and less than 6 in experiment [5]. Also, the pKb came to 7.46 in experiment [4] and 5.54 in experiment [6].
With `COc1cccc(OC)c1OCCNCC1C(=O)c2ccccc2OC1c1ccccc1` (stereo not drawn), the pKi is 6.73 in experiment [1] and less than 6 in experiment [5].
Consider `COc1cccc(OC)c1OCCNCCOc1ccccc1OCc1ccccc1`, for which the figures for the pKi in experiment [1], in experiment [2] and in experiment [3] were 7.93, 9.27 and 9.33, respectively. Moreover, the pKb in experiment [4] turned out to be 9.37; in experiment [6] it was 7.87.
